MT1-MMP act inh: inhibitors of human MT1-MMP activation | P50281 | HT1080 RFP-PRO-GFP cells, GFP/RFP ratio fluorescence, overnight; percent of plate control window, DMSO zero | GFP/RFP ratio change, % at 20 µM | actives 0.061% (n = 360,000) | AID 651647;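 active = GFP/RFP ratio change of at least 30% with cell ATP level not reduced by more than half and red fluorescence within 50% of control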
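system = RFP-PRO-GFP reporter HT1080 cells | dosing = 20 µM single dose, 1% DMSO | timing = overnight cell settling, then overnight compound exposure, 37 °C, 5% CO2 | read-out basis = GFP/RFP fluorescence ratio | controls = DMSO and RFP-L50D-GFP cell wells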
GSK3A inh: human GSK-3 alpha kinase inhibition; inhibition, % at 10 µM; P49840; ADP-Glo luminescence, 60 min; actives 0.1% (n = 320,000);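 active = more than half of replicates show inhibition above 20%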;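 note: GST-tagged GSK-3 alpha with peptide substrate and 25 µM ATP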
GSK3beta inhib: blocks human GSK3beta kinase activity. P49841. GST-GSK3beta kinase, ADP-Glo luminescence, 60 min; active compounds read low. activity score (negative = inhibition), % at 10 µM. actives 0.038% (n = 300,000). AID 2097;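 active = more than half of replicate wells score below -50%, meaning over 50% inhibition versus plate controls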
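Test system – GST-tagged human GSK3beta kinase, cell-free · Incubation – 60 min enzyme reaction, room temperature · Signal – ADP-Glo luminescence · Also added – peptide substrate and ATP at 25 µM · Controls – DMSO neutral wells and GW8510 at 20 µM as positive · Buffer or medium – Tris/MgCl2 kinase buffer · Measure – Luminescence-derived activity versus plate DMSO and GW8510 wells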
DSG3 Ab inh: blocks pemphigus antibody binding to human desmoglein-3. P32926. DSG3-coupled beads, scFv-anti-DSG3-GFP binding, flow cytometry; active compounds read low. binding (percent of control), % at 10 µM. actives 0.48% (n = 310,000);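 active = binding more than 3 SD below its plate's average and above zero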;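 note: hits lower antibody fragment binding to DSG3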
STK33 inh: human STK33 kinase inhibition. inhibition, % at 10 µM. purified STK33, MBP phosphorylation, ADP-Glo luminescence. actives 0.073% (n = 320,000). Q9BYT3;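 active = inhibition at or above 25%, using the most active replicate where run in duplicate; inactive = inhibition below 25%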
Large screens that a line does not name were inactive. This is a sample that favours compounds with a hit; in the whole collection about 0.63% have one here.

Cn1c(=O)c2[nH]c(CCCC(=O)O)nc2n(Cc2ccccc2)c1=S	GSK3A inh 84.4, GSK3beta inhib -50.9
Cc1ccc(S(=O)(=O)NCc2ccc3c(c2)cc(C)n3C)cc1	DSG3 Ab inh 70.8
CN1OC[C@@H]2CN(C(=S)NCCc3ccccc3)[C@H](c3ccc(-n4ccnc4)cc3)C[C@@H]21	none (no result: GSK3A inh, GSK3beta inhib, DSG3 Ab inh, STK33 inh)
CCC(CC)C(=O)N(C)c1c(C)nc2c(OCCOc3ccc(F)cc3)cccn12	none (no result: GSK3A inh, GSK3beta inhib, DSG3 Ab inh, STK33 inh)
COc1ccc(CCNC(=O)c2ccccc2)cc1	DSG3 Ab inh 64.8
O=C1CC(C(=O)Nc2ccc(F)cc2)n2cnnc2N1 (stereo unspecified)	DSG3 Ab inh 2.4
CCCCOCCCNC(=O)C[C@@H]1C[C@@]2(C(=O)OCC)CCCC=C2N(Cc2ccc3c(c2)OCO3)C1=O	none (no result: GSK3A inh, GSK3beta inhib, DSG3 Ab inh, STK33 inh)
CSc1ccc(Cn2c(C)c(C(=O)NCc3ccc4c(c3)OCO4)sc2=O)cc1	none (no result: GSK3A inh, GSK3beta inhib, DSG3 Ab inh, STK33 inh)
CCCCOCCCNC(=O)C[C@@H]1C[C@@]2(C(=O)OCC)CCC=C2N(Cc2cccc3ccccc23)C1=O	none (no result: GSK3A inh, GSK3beta inhib, DSG3 Ab inh, STK33 inh)
CNc1nc(-c2ccc(S(=O)(=O)N3CCCCC3)cc2)cs1	DSG3 Ab inh 82 (no result: GSK3beta inhib)
CC(C)CNC(=O)c1ccccc1NC(=O)CN(c1ccccc1)S(=O)(=O)N(C)C	DSG3 Ab inh 53.6
CCCCCCCCN1C(=O)[C@H](CC(=O)NCCc2ccccc2OC)C[C@@]2(C(=O)OC)CC(C)(C)CC=C12	none (no result: GSK3A inh, GSK3beta inhib, DSG3 Ab inh, STK33 inh)
CCOC(=O)c1cnc2c(C)cccc2c1NCc1ccco1	none
COCC(=O)NCc1ccc2c(c1)cc(C)n2C	none
CCOC(=O)c1ccc2ncc(C(=O)OCC)c(NCc3ccco3)c2c1	DSG3 Ab inh 47
Cc1ccc(Nc2nc(NCC3CCCO3)nc(N)c2[N+](=O)[O-])cc1C (stereo unspecified)	none
COc1cccc(/C=N/N(C)C2=NS(=O)(=O)c3ccccc32)c1O	DSG3 Ab inh 79.8
CCN(CC)Cc1c(C(=O)N/N=C/c2cccs2)nnn1-c1nonc1N	GSK3A inh 76
O=c1cc(-c2ccccc2Cl)oc2cc(O)cc(O)c12	none
COc1ccc(NC(=O)c2ccc(-c3ccccc3)cc2)cc1S(=O)(=O)N1CCOCC1	DSG3 Ab inh 88.0
COc1ccc(C(=O)CSc2nc(=O)n3ccc(C)cc3n2)cc1	DSG3 Ab inh 57 (no result: GSK3A inh, GSK3beta inhib, STK33 inh)
COC(=O)C(CCCCNC(=O)OCc1ccccc1)NC(=O)CN (stereo unspecified)	none
CCC(CC)C(=O)N(c1ccc(F)cc1)C1C=CS(=O)(=O)C1 (stereo unspecified)	DSG3 Ab inh 82.9
O=C(Nc1ccc(F)c(Cl)c1)c1ccc2c(c1)OCO2	none
O=C1c2ccccc2C(=O)N1CCc1csc(NNc2nc(CCN3C(=O)c4ccccc4C3=O)cs2)n1	DSG3 Ab inh 75.7
COCCCNc1nc(N)c([N+](=O)[O-])c(Nc2ccccc2OC)n1	GSK3A inh 74.0
COc1ccc(/C=N/NC(=O)CCN2CCN(c3ccccc3)CC2)c(OC)c1OC	none
Cn1c(O)c(C2=c3ccccc3=NC2=O)[nH]c1=S	none
COc1ccc(NC(=O)c2ccc3c(c2)OCO3)cc1Cl	DSG3 Ab inh 46.1
O=C1NC[C@H](Cc2ccccc2)N(C[C@@H]2CCCN2C[C@H](Cc2ccccc2)N2C[C@H](Cc3ccccc3)N(CCc3ccccc3)C(=O)C2=O)C1=O	none (no result: GSK3A inh, GSK3beta inhib, DSG3 Ab inh, STK33 inh)
CC(C)CCNc1ncnc2c1nnn2Cc1ccccc1Cl	DSG3 Ab inh 83.9
C[C@H](CO)N1C[C@H](C)[C@H](CN(C)S(C)(=O)=O)OCc2cnnn2CCCC1=O	none (no result: GSK3A inh, GSK3beta inhib, STK33 inh)
COc1ccccc1C(=O)Nc1c2c(nn1-c1cccc(C)c1C)CS(=O)(=O)C2	DSG3 Ab inh 32.2
CCN(CC)Cc1c(C(=O)N/N=C/c2ccccn2)nnn1-c1nonc1N	GSK3A inh 60, GSK3beta inhib -54 (no result: DSG3 Ab inh)
COc1ccc(C2=Nn3c(nnc3-c3ccccc3F)SC2)cc1OC1CCOC1 (stereo unspecified)	DSG3 Ab inh 82 (no result: GSK3beta inhib)
CCCOC(=O)C1=C(C)NC(=O)NC1c1cccc2ccccc12 (stereo unspecified)	DSG3 Ab inh 2.5
COc1ccc(CCNC(=O)c2ccccc2C(=O)NCCc2ccc(OC)cc2)cc1	none
CCN(CC)Cc1c(C(=O)N/N=C/c2ccco2)nnn1-c1nonc1N	none (no result: GSK3A inh)
CN(C)Cc1c(C(=O)N/N=C/c2cccs2)nnn1-c1nonc1N	none

Screening results as filed in PubChem.
